RGS4 pot = RGS4 potentiation or activation; HEK293 M3R/inducible RGS4, carbachol calcium flux Fluo4; hits give low values; B-score at 10 µM; 0.92% of 310,000 active;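 active = B-score of the integrated calcium signal more than 4 SD below the library mean, with starting fluorescence not abnormally high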;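 note: negative B-score means reduced calcium response which marks RGS4 activation or potentiation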
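test system = HEK293 cells with stable M3R and inducible RGS4 | schedule = recording 10 s baseline at 1 Hz, 100 s post-agonist | technique = Fluo4-AM (2 µM) calcium-flux fluorescence, kinetic read | measure = Agonist-evoked peak-minus-minimum fluorescence over baseline, integrated ratio, B score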
MrgX1 agonist = human MrgX1 receptor agonism, primary screen. Q96LB2. B-score at 10 µM. 0.44% of 310,000 active. MrgX1-HEK293 cells, Fluo-4 calcium fluorescence, agonist mode; hits give high values;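 active = calcium response B-score plate-corrected fluorescence ratio at least 3 library SD, with starting fluorescence B-score inside 5 SD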
Target sequence (Q96LB2 whole entry, looked up): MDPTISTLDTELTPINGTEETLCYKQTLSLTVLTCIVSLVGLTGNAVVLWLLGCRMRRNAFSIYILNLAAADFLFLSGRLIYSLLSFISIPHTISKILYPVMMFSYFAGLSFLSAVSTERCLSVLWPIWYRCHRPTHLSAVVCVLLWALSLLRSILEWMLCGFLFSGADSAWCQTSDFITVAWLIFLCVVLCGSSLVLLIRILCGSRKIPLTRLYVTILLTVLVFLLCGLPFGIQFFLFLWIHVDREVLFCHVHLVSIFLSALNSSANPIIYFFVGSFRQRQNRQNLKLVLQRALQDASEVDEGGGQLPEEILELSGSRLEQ
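System – MrgX1-expressing HEK293 cells · Incubation – cells plated overnight, dye loaded 0.5 h 37 °C, 0.5 h room temperature · Technique – kinetic Fluo-4 NW fluorescence of intracellular calcium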
RGS4 inh = inhibitors of human RGS4. 0.45% of 310,000 active. HEK293 M3R/RGS4 inducible, Fluo-4 calcium flux; hits give high values; triggered by carbachol at its EC20. B-score at 10 µM;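 active = B-score, a plate-corrected calcium signal, over three deviations above library mean, with baseline fluorescence within five deviations of library mean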;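 note: RGS4 expression induced by doxycycline in cells with stable M3 receptor; B-score is computed from the integrated fluorescence ratio over baseline after carbachol; higher B-score means a larger calcium signal and so more RGS4 inhibition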
Target sequence (P49798 whole entry, looked up): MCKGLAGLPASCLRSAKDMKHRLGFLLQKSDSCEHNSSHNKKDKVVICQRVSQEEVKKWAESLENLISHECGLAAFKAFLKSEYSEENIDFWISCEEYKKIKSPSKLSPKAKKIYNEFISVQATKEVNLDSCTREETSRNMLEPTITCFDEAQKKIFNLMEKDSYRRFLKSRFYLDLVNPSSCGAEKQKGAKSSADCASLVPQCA
MrgX1 PAM = human MrgX1 positive allosteric modulation, primary screen; MrgX1-HEK293, Fluo-4 calcium flux, FDSS; hits give high values; 0.63% of 310,000 active; B-score at 10 µM; AID 588675;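 active = plate-corrected calcium response at least 3 library SD above typical, normal starting fluorescence, not activating the receptor alone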;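 note: compound read alongside a low EC10 to EC30 dose of BAM8-22 agonist; peak minus trough fluorescence over baseline measured at the second addition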
MrgX1 antagonist = antagonists of human MrgX1 receptor; Q96LB2; MRGX1-HEK293 calcium flux, Fluo-4, BAM8-22 antagonism; hits give low values; B-score at 10 µM; 1.3% of 310,000 active;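 active = calcium-response B-score plate-corrected more than 3 library SD below zero, starting fluorescence within 5 deviations, no agonist response on first addition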;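 note: peak minus trough fluorescence over baseline after final BAM8-22 challenge near maximal dose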
RGS4 block valid = RGS4 inhibitor validation; shares compounds with RGS4 inh; HEK293 M3R/RGS4, carbachol calcium Fluo-4 fluorescence; carbachol added at its EC20; 0 = buffer wells, 100 = carbachol control; calcium response, % at 10 µM; 65% of 1,700 active;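 active = duplicate-averaged calcium response above the buffer-only control mean plus 5 SD of those controls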;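 note: integrated fluorescence ratio F max minus min over baseline F0; higher response in RGS4-induced cells means RGS4 inhibition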
M3R Ca ctr = checks RGS4 inhibitor effects in non-induced HEK293 M3R cells. 20% of 1,900 active. shares compounds with RGS4 inh. activity (percent), % at 10 µM. AID 493000. carbachol calcium Fluo-4; submaximal (EC20) carbachol stimulus; buffer wells 0%, carbachol control wells 100%; call rule not given here;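 note: RGS4 induction absent so cells express M3R without RGS4; higher means more calcium signal and flags a non-specific hit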
M3R basal Ca ctr = signal in non-induced cells without carbachol, RGS4 inhibitor counter-screen | shares compounds with RGS4 inh | HEK293 M3R/RGS4 non-induced, Fluo-4 calcium, no carbachol; normalised: buffer wells 0%, carbachol wells 100% | calcium response (agonist-mode artifact), % at 10 µM | 22% of 1,900 active | AID 493001;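 active = duplicate-averaged calcium rise in uninduced cells above buffer wells' mean plus 5 SD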
A number is an active result; . = inactive; / = not tested or not shown. Shown are actives, neighbours in structure and some others; about 3.5% of the full set was active somewhere.

SMILES	RGS4 pot	MrgX1 agonist	RGS4 inh	MrgX1 PAM	MrgX1 antagonist	RGS4 block valid	M3R Ca ctr	M3R basal Ca ctr
Cc1ccc(-c2c[n+]3c(n2-c2ccccc2)SCC3)cc1	.	.	.	.	.	/	/	/
Cc1ccc(Nc2c(-c3ccc(C)o3)nc3cnccn23)cc1	.	.	.	.	.	.	.	.
COc1ccc(C2=CC(c3ccc(C)cc3)n3nnnc3N2)cc1 (stereo unspecified)	.	.	.	.	.	/	/	/
CCOC(=O)C1CCN(C(c2cc3c(C)ccc(C)c3[nH]c2=O)c2nnnn2C2CCCCC2)CC1 (stereo unspecified)	.	.	.	.	.	.	.	.
CC(=O)CCS(=O)(=O)c1ccc(Oc2ccc(S(=O)(=O)CCC(C)=O)cc2)cc1	.	.	5.2	.	.	22%	.	.
O=C(/C=C/c1ccccc1Cl)c1ccccc(=O)c1O	.	.	18	8.1	.	44%	.	10%
Cc1snc(SCC(=O)N/N=C(\N)COc2cccc(C(F)(F)F)c2)c1C#N	.	.	.	.	.	/	/	/
CCCc1ccc(OCC(=O)O)cc1	.	.	.	.	.	/	/	/
Cc1ccc(C(=O)N/C(=C\c2ccc(Br)cc2)c2nc(=S)[nH][nH]2)cc1	.	.	.	.	.	/	.	11.0%
COc1ccc2c(c1)CCc1sc(NC(=O)c3ccco3)nc1-2	.	.	6.6	.	.	26%	32%	.
CC(=O)N1CCC(=NNc2ccnc3cc(Cl)ccc23)CC1	.	.	6.9	.	.	28%	.	.
CCC(C(=O)N1CCOCC1)n1nc(C)c2c(C)n(-c3ccccc3)nc2c1=O (stereo unspecified)	.	.	8.97	.	.	5.0%	.	.
Cc1ccc(Nc2nc(N)nc(CSc3nc4ccccc4s3)n2)cc1	.	.	5.1	.	.	8.0%	.	.
O=C(CCc1nnc2ccc(N3CCCC3)nn12)Nc1ccc(F)cc1F	.	.	.	.	.	/	/	/
O=c1c2ccccc2nc(N/N=C/c2c(O)ccc3ccccc23)n1O	.	.	8.4	.	.	40%	44%	.
COc1cc(/C=C2\S/C(=N/S(=O)(=O)c3ccc(C)cc3)NC2=O)c([N+](=O)[O-])cc1OC	.	.	.	.	.	.	38%	.
CCN(CC)c1ccc(CNc2ccc3c(c2)ncn3CC)cc1	.	.	.	.	.	/	/	/
Cn1c2ccccc2c(=O)c2c(=O)n(C3CCCCCC3)c(C3CCCCC3)nc21	.	/	.	/	/	/	/	/
COc1ccc(C(=O)/C=C2/C(=O)Nc3ccccc32)cc1	.	.	7	.	.	16%	.	.
COc1ccc(CN2CCNC(=O)C2CC(=O)NCCCn2cccn2)c(OC)c1 (stereo unspecified)	.	.	.	.	.	/	/	/
c1cnc(N2CCN(c3nc4ccccc4n4cnnc34)CC2)nc1	.	.	.	.	.	/	/	/
CCOC(=O)NC(C)N1C(=O)C2C3C=CC(C3)C2C1=O (stereo unspecified)	.	.	.	.	.	/	/	/
COC(=O)c1ccc(COc2ccccc2/C=C(\C#N)C(=O)Nc2ccc(C)cc2C)cc1	.	.	.	.	.	.	.	.
O=c1[nH]c(/C=C/c2ccc([N+](=O)[O-])cc2)c([N+](=O)[O-])c(=O)[nH]1	.	.	.	.	.	.	.	.
COc1nn(-c2ccccc2)c(=O)c(Cl)c1Cl	.	.	5	.	.	10%	.	.
SMILES	RGS4 pot	MrgX1 agonist	RGS4 inh	MrgX1 PAM	MrgX1 antagonist	RGS4 block valid	M3R Ca ctr	M3R basal Ca ctr
Cc1cc(C)c(OCC(=O)Nc2ccc(NC(=O)c3ccco3)cc2)c([N+](=O)[O-])c1	/	.	/	.	.	/	/	/
O=C(O)CN1C(=O)/C(=C\C(Br)=C\c2ccccc2)SC1=S	.	.	12	.	.	54%	.	.
COc1ccc2cc(C3C(C#N)=C(N)OC(C)=C3C(C)=O)c(Cl)nc2c1 (stereo unspecified)	.	.	5.6	.	.	32%	.	.
CCOCCCNC(=O)CN1C(=O)COc2ccc(S(=O)(=O)N3CCCCCC3)cc21	.	.	.	.	.	.	.	.
Cc1ccc(/C=C/C(=O)N2CC(C)CC(C)C2)o1 (stereo unspecified)	.	.	19	.	.	31%	.	.
COc1ccc(/C=C2/SC(=O)N(CCNC(=O)C3COc4ccccc4O3)C2=O)cc1 (stereo unspecified)	.	.	.	.	.	/	/	/
Cc1ccc(C)c(S(=O)(=O)C(C#N)c2nc3ccccc3nc2N2CCCC2)c1 (stereo unspecified)	.	.	.	.	.	/	/	/
COc1ccc(NC(=O)N2CCCC2C(=O)NCCc2ccccc2)cc1 (stereo unspecified)	.	.	.	.	.	/	/	/
COc1ccc(N2CCN(C(c3ccccc3)c3nnnn3Cc3ccc(F)cc3)CC2)cc1 (stereo unspecified)	.	.	.	.	.	/	/	/
CC1CC(=O)NN1C(=O)c1ccccc1 (stereo unspecified)	.	.	.	.	.	/	/	/
O=C(Nc1nnc(-c2ccc3c(c2)OCCO3)o1)C1CCCCC1	.	.	8.4	.	.	7.0%	.	.
CCOC(=O)c1sc(N2C(=O)C(O)=C(C(=O)c3ccco3)C2c2cccc([N+](=O)[O-])c2)nc1C (stereo unspecified)	.	.	.	.	.	.	.	.
CCN1CCN(C(=O)CN(CC)S(=O)(=O)c2ccc3ccccc3c2)CC1	.	.	.	.	.	/	/	/
C=CCn1c(SCCCCCC)nc(O)cc1=O	.	.	.	.	.	/	/	/
CCCCNc1c(C(=O)OCC)c(C)nc2c1cnn2CC	.	.	10	.	.	7.5%	28%	.
O=C(NNc1nc(=O)c2cccnc2s1)c1ccccc1O	.	.	5.2	.	.	18%	.	.
CCC(=O)N1CCCN(S(=O)(=O)c2ccc(C)cc2)C1c1ccc(OC)cc1 (stereo unspecified)	.	.	.	.	.	/	/	/
COc1cc(OC)cc(C(=O)N[C@H](C(=O)NCc2cccs2)C(C)C)c1	.	.	.	.	.	/	/	/
COc1ccc(Cl)cc1NC(=O)C(C)OC(=O)c1ccc(NS(=O)(=O)c2ccc3[nH]c(=O)[nH]c3c2)cc1 (stereo unspecified)	.	.	11.2	.	.	45.5%	.	.
CCOc1cc(CNc2ccc(N3CCCC3)cc2)cc(Cl)c1OC	.	.	5.1	.	.	14%	.	.
Nn1c(=O)[nH]c2c([nH]c3ccccc32)c1=O	.	.	5.9	.	.	.	.	.
O=C(Nc1ccc(Cl)c(C(F)(F)F)c1)C(=O)N1CCCCC1	.	.	.	.	.	/	/	/
N=c1c2c(-c3ccccc3)c(-c3ccccc3)n(Cc3ccccc3)c2ncn1CCCn1ccnc1	.	.	.	.	.	/	/	/
COc1ccc(C(=O)Nc2cc(=O)n(C)c(=O)n2C)cc1OC	.	.	.	.	.	/	/	/
